The source made the active and inactive calls. No cut-off for these calls is given here.
Experiments:
HepG2 [1] = test: Induction of human ApoA1 gene expression in stably transfected human HepG2 cells coexpressing luciferase reporter gene at 0.001 to 10 uM after 18 hrs by luminescence assay; assay type: functional, cell-based
Outline: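 HepG2 cells stably carrying an ApoA1 promoter–luciferase reporter were incubated 18 h with or without freshly diluted compound in 0.5% DMSO. Bright Glo reagent was then added, and luminescence was read after 10 min with substrate.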

HepG2 [2] = test: Induction of human LDL-R gene expression in stably transfected human HepG2 cells coexpressing luciferase reporter gene at 0.001 to 10 uM after 18 hrs by luminescence assay; assay type: functional, cell-based
Outline: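 Selectivity counter-screen run in parallel under the same conditions as the ApoA1 reporter: HepG2 cells stably carrying an LDL-receptor promoter–luciferase reporter, 18 h with or without compound in 0.5% DMSO, then Bright Glo luminescence read after 10 min.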

HepG2 [3] = test: Induction of human ApoA1 gene expression in stably transfected human HepG2 cells coexpressing luciferase reporter gene after 18 hrs by luminescence assay; assay type: functional, cell-based
HepG2 [4] = test: Induction of human ApoA1 protein synthesis in human HepG2 cells assessed as neosynthesised radiolabeled protein secretion after 6 hrs by SDS PAGE analysis in presence of [35S]methionine; assay type: functional, cell-based
Outline: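 Confluent HepG2 cells were exposed to compound for 48 h in BME with 1% FCS. Compound was re-added in Met/Cys-depleted RPMI-1640 containing 35S-methionine for 6 h at 37 °C. Secreted labelled proteins were separated on 5–12% SDS-PAGE, and ApoA1 was quantified by phosphorimaging.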

HepG2 [5] = test: Induction of human ApoA1 gene expression in stably transfected human HepG2 cells coexpressing luciferase reporter gene at 1 uM after 18 hrs by luminescence assay relative to control; assay type: functional
CREB-binding protein = CREB-binding protein (Homo sapiens, UniProt Q92793); test: Binding affinity to CREBBP by isothermal titration calorimetric analysis
[6] = target: T1, ATPase family AAA domain-containing protein 2 (Homo sapiens, UniProt Q6PL18); test: Binding affinity to ATAD2 by isothermal titration calorimetric analysis
T1 sequence (Q6PL18 whole entry): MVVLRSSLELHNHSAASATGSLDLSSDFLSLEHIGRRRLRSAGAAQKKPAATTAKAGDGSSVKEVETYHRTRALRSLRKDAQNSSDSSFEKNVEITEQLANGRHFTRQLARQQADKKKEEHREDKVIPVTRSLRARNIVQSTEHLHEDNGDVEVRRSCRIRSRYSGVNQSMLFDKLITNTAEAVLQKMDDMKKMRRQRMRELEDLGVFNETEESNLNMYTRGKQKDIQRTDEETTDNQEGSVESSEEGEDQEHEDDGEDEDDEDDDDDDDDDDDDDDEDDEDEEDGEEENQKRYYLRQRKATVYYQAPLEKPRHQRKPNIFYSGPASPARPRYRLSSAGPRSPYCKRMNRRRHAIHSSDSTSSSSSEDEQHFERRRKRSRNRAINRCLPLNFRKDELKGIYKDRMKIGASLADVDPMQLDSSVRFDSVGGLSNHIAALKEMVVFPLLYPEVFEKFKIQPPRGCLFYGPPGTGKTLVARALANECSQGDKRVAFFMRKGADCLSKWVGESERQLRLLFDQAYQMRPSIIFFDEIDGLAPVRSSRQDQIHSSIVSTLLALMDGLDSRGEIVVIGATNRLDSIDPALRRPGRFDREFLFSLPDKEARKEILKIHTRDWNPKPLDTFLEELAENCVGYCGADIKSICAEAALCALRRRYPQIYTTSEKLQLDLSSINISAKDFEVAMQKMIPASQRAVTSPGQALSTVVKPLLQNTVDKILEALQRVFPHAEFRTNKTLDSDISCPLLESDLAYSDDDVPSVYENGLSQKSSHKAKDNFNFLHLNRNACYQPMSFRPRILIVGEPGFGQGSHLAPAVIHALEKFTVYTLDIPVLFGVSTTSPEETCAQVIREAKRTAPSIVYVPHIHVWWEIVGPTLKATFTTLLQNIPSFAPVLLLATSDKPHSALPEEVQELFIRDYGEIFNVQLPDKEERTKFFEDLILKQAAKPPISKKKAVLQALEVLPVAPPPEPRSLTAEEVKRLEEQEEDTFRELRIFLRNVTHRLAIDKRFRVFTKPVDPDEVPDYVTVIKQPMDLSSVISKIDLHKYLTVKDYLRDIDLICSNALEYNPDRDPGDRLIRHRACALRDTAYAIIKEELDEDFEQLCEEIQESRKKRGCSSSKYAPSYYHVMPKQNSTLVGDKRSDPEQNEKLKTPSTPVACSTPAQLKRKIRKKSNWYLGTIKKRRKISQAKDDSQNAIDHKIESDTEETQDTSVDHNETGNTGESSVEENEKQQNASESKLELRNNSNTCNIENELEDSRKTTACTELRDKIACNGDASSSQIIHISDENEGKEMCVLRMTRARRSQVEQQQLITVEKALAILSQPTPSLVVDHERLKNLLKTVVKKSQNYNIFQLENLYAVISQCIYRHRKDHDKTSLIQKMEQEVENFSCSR

HepG2 [7] = test: Induction of human ApoA1 gene expression in stably transfected human HepG2 cells coexpressing luciferase reporter gene after 18 hrs by luminescence assay relative to control; assay type: functional

CREB-binding protein, sequence (Q92793 whole entry, the tested form may be a part): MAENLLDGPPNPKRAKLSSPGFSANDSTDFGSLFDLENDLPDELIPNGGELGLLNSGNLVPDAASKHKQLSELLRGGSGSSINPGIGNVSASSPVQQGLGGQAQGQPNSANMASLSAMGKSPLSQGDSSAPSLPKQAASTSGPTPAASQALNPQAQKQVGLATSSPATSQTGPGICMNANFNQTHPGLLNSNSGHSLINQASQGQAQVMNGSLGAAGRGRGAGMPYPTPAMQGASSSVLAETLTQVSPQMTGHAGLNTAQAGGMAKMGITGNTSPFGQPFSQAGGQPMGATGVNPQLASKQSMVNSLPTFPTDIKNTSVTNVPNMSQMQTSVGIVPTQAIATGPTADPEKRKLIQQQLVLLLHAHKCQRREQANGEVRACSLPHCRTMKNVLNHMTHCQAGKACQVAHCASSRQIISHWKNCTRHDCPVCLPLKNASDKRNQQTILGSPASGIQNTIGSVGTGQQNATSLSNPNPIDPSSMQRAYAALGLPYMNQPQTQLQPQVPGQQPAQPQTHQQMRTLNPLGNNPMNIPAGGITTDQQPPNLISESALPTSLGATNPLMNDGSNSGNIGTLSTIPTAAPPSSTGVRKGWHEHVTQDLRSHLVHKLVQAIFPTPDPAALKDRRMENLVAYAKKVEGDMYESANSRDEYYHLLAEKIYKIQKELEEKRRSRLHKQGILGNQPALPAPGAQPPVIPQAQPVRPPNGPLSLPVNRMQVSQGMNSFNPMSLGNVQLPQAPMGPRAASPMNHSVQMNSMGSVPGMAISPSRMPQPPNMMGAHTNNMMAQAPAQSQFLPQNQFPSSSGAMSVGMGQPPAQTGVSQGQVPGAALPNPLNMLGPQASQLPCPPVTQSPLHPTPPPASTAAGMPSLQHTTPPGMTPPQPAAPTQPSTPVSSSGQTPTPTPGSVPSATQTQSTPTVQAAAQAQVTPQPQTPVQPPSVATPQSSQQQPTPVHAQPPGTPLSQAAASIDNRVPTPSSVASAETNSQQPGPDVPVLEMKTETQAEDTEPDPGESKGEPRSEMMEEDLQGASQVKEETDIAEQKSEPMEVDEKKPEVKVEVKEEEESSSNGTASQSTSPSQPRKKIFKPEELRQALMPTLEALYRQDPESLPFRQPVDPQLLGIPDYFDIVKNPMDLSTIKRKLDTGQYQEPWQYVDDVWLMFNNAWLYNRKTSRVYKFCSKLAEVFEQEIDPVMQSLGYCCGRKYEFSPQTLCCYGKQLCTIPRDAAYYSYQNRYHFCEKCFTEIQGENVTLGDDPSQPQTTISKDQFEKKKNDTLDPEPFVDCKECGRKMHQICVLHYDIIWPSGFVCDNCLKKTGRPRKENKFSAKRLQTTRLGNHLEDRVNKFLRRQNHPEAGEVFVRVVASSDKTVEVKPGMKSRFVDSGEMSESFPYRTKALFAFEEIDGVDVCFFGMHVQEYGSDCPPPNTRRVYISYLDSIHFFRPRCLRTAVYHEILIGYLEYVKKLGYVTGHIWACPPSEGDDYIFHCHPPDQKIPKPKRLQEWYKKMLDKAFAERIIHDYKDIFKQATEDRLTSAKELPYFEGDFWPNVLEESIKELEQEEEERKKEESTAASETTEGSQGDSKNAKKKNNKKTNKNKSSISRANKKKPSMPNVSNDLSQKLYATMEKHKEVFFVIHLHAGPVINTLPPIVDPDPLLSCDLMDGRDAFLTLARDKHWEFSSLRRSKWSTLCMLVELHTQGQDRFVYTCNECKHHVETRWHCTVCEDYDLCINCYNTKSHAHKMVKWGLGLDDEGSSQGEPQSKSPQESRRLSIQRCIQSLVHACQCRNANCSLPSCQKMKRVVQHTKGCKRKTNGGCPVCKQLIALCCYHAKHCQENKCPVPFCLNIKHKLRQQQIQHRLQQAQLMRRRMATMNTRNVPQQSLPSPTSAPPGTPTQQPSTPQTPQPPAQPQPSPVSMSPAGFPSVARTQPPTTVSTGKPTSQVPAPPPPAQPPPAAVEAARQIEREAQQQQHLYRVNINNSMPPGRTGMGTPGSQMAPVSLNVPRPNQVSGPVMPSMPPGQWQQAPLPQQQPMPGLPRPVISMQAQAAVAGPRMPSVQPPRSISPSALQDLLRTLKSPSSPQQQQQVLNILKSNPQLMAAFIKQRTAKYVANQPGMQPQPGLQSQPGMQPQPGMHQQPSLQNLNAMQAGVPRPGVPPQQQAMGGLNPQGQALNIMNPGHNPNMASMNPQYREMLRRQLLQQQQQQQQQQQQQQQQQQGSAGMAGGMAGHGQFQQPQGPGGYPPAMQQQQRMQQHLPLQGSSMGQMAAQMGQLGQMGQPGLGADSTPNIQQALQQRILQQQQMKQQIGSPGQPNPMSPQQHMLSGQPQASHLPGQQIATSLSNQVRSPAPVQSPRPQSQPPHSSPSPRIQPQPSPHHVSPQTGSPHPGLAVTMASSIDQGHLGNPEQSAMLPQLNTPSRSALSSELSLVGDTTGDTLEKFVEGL

| Compound | Activity (HepG2 [1]) | Activity (HepG2 [2]) | Activity (HepG2 [3]) | Activity (HepG2 [4]) | EC50 (HepG2 [3]; HepG2, 18 h) | fold change (FC) (HepG2 [5]) | Kd (CREB-binding protein) | Kd [6] | fold change (FC) (HepG2 [7]) |
| --- | --- | --- | --- | --- | --- | --- | --- | --- | --- |
| CCNC(=O)C[C@H]1N=C(c2ccc(Cl)cc2)c2cc(OC)ccc2-n2c(C)nnc21 | inactive | inactive | – | – | – | – | – | – | – |
| CCNC(=O)C[C@@H]1N=C(c2ccc(Cl)cc2)c2cc(OC)ccc2-n2c(C)nnc21 | – | inactive | Dose-dependent effect | Active | – | – | – | – | – |
| Cc1nnc2n1-c1ccccc1C(c1ccccc1)=NC2NC(=O)OCc1ccccc1 (configuration not stated) | – | inactive | Dose-dependent effect | – | 0.44 µM | 3 | > 50 µM | > 50 µM | 4.5 |

Reference: ChEMBL document CHEMBL2150880, “Discovery and characterization of small molecule inhibitors of the BET family bromodomains” (J Med Chem, 2011)
